From ChEMBL document CHEMBL1139462, “Identification of novel and improved antimitotic agents derived from noscapine” (J Med Chem, 2005)
Activity calls are given as the source filed them. The calls are words filed in the database; no cut-off is given here.

Experiments:
[1] = Cell cycle arrest in HEK293EBNA cells by accumulation at G1 phase cell at 5 uM relative to DMSO; assay type: functional, cell-based; conditions: Homo sapiens, HEK293-EBNA
Summary of the method: (§1)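 HEK293 cells were exposed to compound for 16 h at the stated concentration, then analyzed by FACS for cell-cycle distribution (G1, S and G2/M fractions). Profiles were compared with a 0.5% DMSO vehicle control.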

[2] = Cell cycle arrest in HEK293EBNA cells by accumulation at S phase cell at 5 uM relative to DMSO; assay type: functional, cell-based; conditions: Homo sapiens, HEK293-EBNA; summary of the method: as §1
[3] = Cell cycle arrest in HEK293EBNA cells by accumulation at G2/M phase cell at 5 uM relative to DMSO; assay type: functional, cell-based; conditions: Homo sapiens, HEK293-EBNA; summary of the method: as §1
A549 [4] = experiment: Effect on cell growth in A549 cells by colony-forming assay; assay type: functional, cell-based; conditions: Homo sapiens
A549 [5] = experiment: Effect on cell growth in A549 cells by MTS assay; assay type: functional, cell-based; conditions: Homo sapiens
NIH3T3 [6] = experiment: Effect on cell growth in nondividing Swiss 3T3 cells at 3 uM by MTS assay; assay type: functional, cell-based; conditions: Mus musculus
Summary of the method: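 Swiss 3T3 cells were tested in either a dividing or a nondividing state. Growth was read out by MTS assay, and an EC50 was derived for the dividing cells.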

[7] = AUC in mouse at 2 mg/kg, iv; assay type: ADME, organism-based; design: dose 2 mg/kg, route intravenous; conditions: plasma
[8] = (§2) Half life in mouse at 2 mg/kg, iv; assay type: ADME, organism-based; design: dose 2 mg/kg, route intravenous; conditions: in vivo
[9] = Cell cycle arrest in HEK293EBNA cells by accumulation at G2/M phase cell at 0.1 uM relative to DMSO; assay type: functional, cell-based; conditions: Homo sapiens, HEK293-EBNA
Summary of the method: (§3)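 HEK293 cells were exposed for 16 h to compound or to a 0.5% DMSO vehicle control. Cell-cycle phase distribution (G1, S, G2/M) was determined by FACS analysis and compared with the DMSO profile.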

Tubulin = experiment: Inhibition of tubulin polymerization; assay type: protein-complex assay, Homo sapiens
[10] = Cell cycle arrest in HEK293EBNA cells by accumulation at G1 phase cell at 0.1 uM relative to DMSO; assay type: functional, cell-based; conditions: Homo sapiens, HEK293-EBNA; summary of the method: as §3
[11] = Clearance in mouse at 2 mg/kg, iv; assay type: ADME, organism-based; design: dose 2 mg/kg, route intravenous; conditions: in vivo
Summary of the method: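 Pharmacokinetics were measured in mice, with an intravenous dose of 2 mg/kg; the study's oral arm used 20 mg/kg po.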

[12] = Cell cycle arrest in HEK293EBNA cells by accumulation at S phase cell at 0.1 uM relative to DMSO; assay type: functional, cell-based; conditions: Homo sapiens, HEK293-EBNA; summary of the method: as §3
[13] = AUC in mouse at 20 mg/kg, po; assay type: ADME, organism-based; design: dose 20 mg/kg, route oral; conditions: plasma
[14] = (§4) Volume of distribution in mouse at 2 mg/kg, iv; assay type: ADME, organism-based; design: dose 2 mg/kg, route intravenous; conditions: in vivo, read-out: Vdss
[15] = Bioavailability in mouse at 20 mg/kg, po; assay type: ADME, organism-based; conditions: in vivo
[16] = Cell cycle arrest in HEK293EBNA cells by accumulation at G1 phase cell at 50 uM relative to DMSO; assay type: functional, cell-based; conditions: Homo sapiens, HEK293-EBNA; summary of the method: as §1
Mus musculus [17] = experiment: as §2; assay type: ADME, organism-based; design: dose 2 mg/kg, route intravenous; conditions: in vivo
[18] = Cell cycle arrest in HEK293EBNA cells by accumulation at S phase cell at 50 uM relative to DMSO; assay type: functional, cell-based; conditions: Homo sapiens, HEK293-EBNA; summary of the method: as §1
Mus musculus [19] = experiment: as §4; assay type: ADME, organism-based; design: dose 2 mg/kg, route intravenous; conditions: in vivo
[20] = Cell cycle arrest in HEK293EBNA cells by accumulation at G2/M phase cell at 50 uM relative to DMSO; assay type: functional, cell-based; conditions: Homo sapiens, HEK293-EBNA; summary of the method: as §1
[21] = Cell cycle arrest in HEK293EBNA cells by accumulation at G2/M phase cell at 1 uM relative to DMSO; assay type: functional, cell-based; conditions: Homo sapiens, HEK293-EBNA; summary of the method: as §1
[22] = Cell cycle arrest in HEK293EBNA cells by accumulation at G1 phase cell at 1 uM relative to DMSO; assay type: functional, cell-based; conditions: Homo sapiens, HEK293-EBNA; summary of the method: as §1
[23] = Cell cycle arrest in HEK293EBNA cells by accumulation at S phase cell at 1 uM relative to DMSO; assay type: functional, cell-based; conditions: Homo sapiens, HEK293-EBNA; summary of the method: as §1
NIH3T3 [24] = experiment: Effect on cell growth in nondividing Swiss 3T3 cells at 50 uM by MTS assay; assay type: functional, cell-based; conditions: Mus musculus
[25] = Cell cycle arrest in HEK293EBNA cells by accumulation at G1 phase cell at 0.5 uM relative to DMSO; assay type: functional, cell-based; conditions: Homo sapiens, HEK293-EBNA; summary of the method: as §1
[26] = Cell cycle arrest in HEK293EBNA cells by accumulation at S phase cell at 0.5 uM relative to DMSO; assay type: functional, cell-based; conditions: Homo sapiens, HEK293-EBNA; summary of the method: as §1
[27] = Cell cycle arrest in HEK293EBNA cells by accumulation at G2/M phase cell at 0.5 uM relative to DMSO; assay type: functional, cell-based; conditions: Homo sapiens, HEK293-EBNA; summary of the method: as §1
[28] = Cell cycle arrest in HEK293EBNA cells by accumulation at G2/M phase cell at 10 uM relative to DMSO; assay type: functional, cell-based; conditions: Homo sapiens, HEK293-EBNA; summary of the method: as §3
[29] = Cell cycle arrest in HEK293EBNA cells by accumulation at S phase cell at 10 uM relative to DMSO; assay type: functional, cell-based; conditions: Homo sapiens, HEK293-EBNA; summary of the method: as §3
[30] = Cell cycle arrest in HEK293EBNA cells by accumulation at G1 phase cell at 10 uM relative to DMSO; assay type: functional, cell-based; conditions: Homo sapiens, HEK293-EBNA; summary of the method: as §3

## COc1ccc2c(c1S)C(=O)O[C@@H]2[C@H]1c2c(cc3c(c2OC)OCO3)CCN1C
[1]
  Activity: 3%
[2]
  Activity: 7%
[3]
  Activity: 90%

## COc1ccc2c(c1N)C(=O)O[C@@H]2[C@H]1c2c(cc3c(c2OC)OCO3)CCN1C
A549 [4]
  EC50: 84 nM
A549 [5]
  EC50: 97 nM
NIH3T3 [6]
  Activity: inactive
[7]
  AUC: 350 ng·h/mL
[8]
  half-life: 1.04 h
[9]
  Activity: 92%
Tubulin
  EC50: 300 nM
[10]
  Activity: 1%
[11]
  clearance: 95.3 mL/min/kg
[12]
  Activity: 7%
[13]
  AUC: 391 ng·h/mL
[14]
  Vd: 8.47 L/kg
[15]
  bioavailability: 11.4%

## COc1ccc2c(c1OC)C(=O)O[C@@H]2[C@H]1c2c(cc3c(c2OC)OCO3)CCN1C [NOSCAPINE]
A549 [5]
  EC50: 25000 nM
[16]
  Activity: 19%
[7]
  AUC: 345 ng·h/mL
Mus musculus [17]
  t1/2: 0.833 h
Tubulin
  EC50: > 50000 nM
[13]
  AUC: 524 ng·h/mL
[18]
  Activity: 31%
Mus musculus [19]
  Vdss: 15.53 L/kg
[15]
  bioavailability: 14.1%
[20]
  Activity: 50%

## COc1ccc2c(c1O)C(=O)O[C@@H]2[C@H]1c2c(cc3c(c2OC)OCO3)CCN1C
A549 [4]
  EC50: 500 nM
A549 [5]
  EC50: 600 nM
[21]
  Activity: 88%
[7]
  AUC: 331 ng·h/mL
[8]
  half-life: 2.79 h
[22]
  Activity: 3%
Tubulin
  EC50: 700 nM
[11]
  clearance: 101 mL/min/kg
[23]
  Activity: 9%
[13]
  AUC: 740 ng·h/mL
NIH3T3 [24]
  Activity: inactive
[14]
  Vd: 28.1 L/kg
[15]
  bioavailability: 22%

## CNc1c(OC)ccc2c1C(=O)O[C@@H]2[C@H]1c2c(cc3c(c2OC)OCO3)CCN1C
[25]
  Activity: 8%
[26]
  Activity: 25%
[27]
  Activity: 67%

## COc1ccc2c(c1NCc1ccccc1)C(=O)O[C@@H]2[C@H]1c2c(cc3c(c2OC)OCO3)CCN1C
[1]
  Activity: 8%
[2]
  Activity: 29%
[3]
  Activity: 63%

## COc1ccc2c(c1)C(=O)O[C@@H]2[C@H]1c2c(cc3c(c2OC)OCO3)CCN1C
[21]
  Activity: 90%
[22]
  Activity: 4%
[23]
  Activity: 6%

## COc1ccc2c(c1OS(=O)(=O)C(F)(F)F)C(=O)O[C@@H]2[C@H]1c2c(cc3c(c2OC)OCO3)CCN1C
[16]
  Activity: 56%
[18]
  Activity: 35%
[20]
  Activity: 9%

## COc1cc2c(c(OC)c1OC)-c1ccc(OC)c(=O)cc1[C@@H](NC(C)=O)CC2
[28]
  Activity: 83%
[29]
  Activity: 14%
[30]
  Activity: 3%

## CC[C@]1(O)C[C@@H]2CN(CCc3c([nH]c4ccccc34)[C@@](C(=O)OC)(c3cc4c(cc3OC)N(C)[C@H]3[C@@](O)(C(=O)OC)[C@H](OC(C)=O)[C@]5(CC)C=CCN6CC[C@]43[C@@H]65)C2)C1 [VINBLASTINE]
A549 [4]
  EC50: 0.5 nM
A549 [5]
  EC50: 0.9 nM

## COc1ccc2c(c1N)C(=O)O[C@@H]2[C@H]1c2c(c(Br)c3c(c2OC)OCO3)CCN1C
[21]
  Activity: 81%
[22]
  Activity: 4%
[23]
  Activity: 15%
